Experimental findings from ChEMBL document CHEMBL4732215, “In vitro and in vivo antiplasmodial activity of novel quinoline derivative compounds by molecular hybridization” (Eur J Med Chem, 2021) are described below.

The nature of data set [1]: (§1) Hemolytic activity against human RBC at 150 uM incubated for 16 hrs by spectrophotometric analysis. The format is ADME, cell-based, Erythrocyte. The note with it: human red blood cells (erythrocytes), read-out: Activity. The gist of the method: (§2)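 Red blood cells were incubated with compound at 37 °C for 16 h, with 1% saponin as positive and PBS as negative control. Tubes were centrifuged at 2000 rpm for 3 min, and supernatant absorbance was read at 540 nm. Percent hemolysis was calculated relative to the saponin and PBS mean absorbances. Means were compared by ANOVA with Tukey test.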

A short description of data set [2]: Cytotoxicity against human WI26VA4 cells assessed as reduction in cell viability incubated for 48 hrs by MTT assay. The format is cell-based. (Formazan colour is commonly taken as a measure of viable cells.)
The test system of a further data set is Plasmodium falciparum. The experiment in a line: Antimalarial activity against chloroquine-resistant Plasmodium falciparum W2 infected in human RBC assessed as reduction in HRP2 level by ELISA. The format is functional, organism-based. The note with it: W2, Erythrocyte. For orientation: An ELISA detects its analyte on a solid surface through an enzyme-linked reagent.

Data set [3] can be described thus: Selectivity index, ratio of CC50 for human WI-26VA-4 cells to IC50 for chloroquine-resistant ring-stage Plasmodium falciparum W2 infected in human RBC. The format is toxicity. As to conditions: read-out: Ratio CC50/IC50.
The test system of a further data set is Erythrocyte. The data set is described as §1. The data set is classed as ADME, cell-based. The note with it: erythrocyte, 16 h, 150 µM. The gist of the method: as §2
Data set [4] concerns Plasmodium berghei. As to the kind of experiment: Antimalarial activity against Plasmodium berghei NK65 infected in Swiss mouse assessed as parasitemia at 10 mg/kg, po administered for 4 days and measured on day 5 post infection by Giemsa staining based microscopic analysis (reference value: 100 %). The data set is classed as functional. The note with it: time 4 day. The gist of the method:
(§3)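 Modified suppressive test in female Swiss mice infected with P. berghei NK65. Compounds were solubilized in 5% DMSO, diluted in water, and given by gavage. Parasitemia was read on Giemsa-stained blood smears on days 5 and 9 post-infection. Inhibition of parasite multiplication = [(A−B)/A]×100, where A is parasitemia of the water + 5% DMSO group.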

Data set [5] has as its system Plasmodium berghei. The experiment in a line: Antimalarial activity against Plasmodium berghei NK65 infected in Swiss mouse assessed as parasitemia at 10 mg/kg, po administered for 4 days and measured on day 9 post infection by Giemsa staining based microscopic analysis (reference value: 100 %). As to conditions: time 4 day. The data set is classed as functional. The gist of the method:
as §3

In data set [6] the test system is Plasmodium berghei. As to the kind of experiment: Antimalarial activity against Plasmodium berghei NK65 infected in Swiss mouse assessed as parasitemia at 15 mg/kg, po administered for 4 days and measured on day 5 post infection by Giemsa staining based microscopic analysis (reference value: 100 %). The format is functional. As to conditions: time 4 day. The gist of the method:
as §3

Data set [7] has as its system Plasmodium berghei. As to the kind of experiment: Antimalarial activity against Plasmodium berghei NK65 infected in Swiss mouse assessed as parasitemia at 15 mg/kg, po administered for 4 days and measured on day 9 post infection by Giemsa staining based microscopic analysis (reference value: 100 %). The format is functional. As to conditions: time 4 day. A digest of the protocol:
as §3

The subject of data set [8] is Plasmodium berghei. As to the kind of experiment: Antimalarial activity against Plasmodium berghei NK65 infected in Swiss mouse assessed as parasitemia at 25 mg/kg, po administered for 4 days and measured on day 5 post infection by Giemsa staining based microscopic analysis (reference value: 100 %). The data set is classed as functional. The note with it: time 4 day. A digest of the protocol: as §3

In data set [9] the test system is Plasmodium berghei. As to the kind of experiment: Antimalarial activity against Plasmodium berghei NK65 infected in Swiss mouse assessed as parasitemia at 25 mg/kg, po administered for 4 days and measured on day 9 post infection by Giemsa staining based microscopic analysis (reference value: 100 %). The format is functional. The note with it: time 4 day. A digest of the protocol: as §3

The test system of data set [10] is Ferriprotoporphyrin IX. As to the kind of experiment: Binding affinity to Fe(III)PPIX (unknown origin) assessed as reduction in hypochromism by UV-Vis spectrophotometric analysis relative to control. As to conditions: concentration not given here. A digest of the protocol:
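Soret band (402 nm) absorbance of Fe(III)PPIX in Tris pH 7.5/aqueous DMSO was followed while 0.3 mM compound was titrated in to saturation. The blank was treated the same way to subtract compound absorbance. Hypochromism was taken as the percentage reduction in absorption intensity. Run in triplicate.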

For data set [11], the system named is Ferriprotoporphyrin IX. As to the kind of experiment: Binding affinity to Fe(III)PPIX (unknown origin) assessed as association constant by UV-Vis spectrophotometric analysis relative to control. The gist of the method:
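UV-vis titration against Fe(III)PPIX at pH 7.5. Hemin stock was in DMSO and diluted in aqueous DMSO with 0.2 M Tris buffer pH 7.5. A 0.3 mM compound solution in the same solvent ratio was added in aliquots to 2 mL hemin solution. The blank received the same additions, and its absorbance was subtracted. A at 402 nm (Soret band) was fitted to a 1:1 complexation model by nonlinear least squares to give K. Run in triplicate.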

Data set [12] relates to Plasmodium berghei. As to the kind of experiment: Antimalarial activity against Plasmodium berghei NK65 infected in Swiss mouse assessed as parasitemia at 5 mg/kg, po administered for 4 days and measured on day 5 post infection by Giemsa staining based microscopic analysis (reference value: 100 %). The format is functional. The note with it: time 4 day. A digest of the protocol: (§4)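 Modified Peters 4-day suppressive test in female Swiss mice infected with P. berghei NK65. Dosing was by gavage, with compounds dissolved in 5% DMSO and diluted in water. Parasitemia was read on Giemsa-stained blood smears. Inhibition of parasite multiplication = [(A−B)/A]×100, where A is the water + 5% DMSO group and B the treated group; both are group mean parasitemias.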

In data set [13] the test system is Plasmodium berghei. As to the kind of experiment: Antimalarial activity against Plasmodium berghei NK65 infected in Swiss mouse assessed as parasitemia at 5 mg/kg, po administered for 4 days and measured on day 9 post infection by Giemsa staining based microscopic analysis (reference value: 100 %). The data set is classed as functional. The note with it: time 4 day. A digest of the protocol: as §4

Molecules are shown by their SMILES.

The CC50 is the concentration that lowers cell viability or growth by half. In general, IC50 refers to the concentration that gives 50% inhibition. Take `COc1cc(/C=N/Nc2ccnc3cc(Cl)ccc23)ccc1O`: the hemolysis at 16 h, 150 µM in data set [1] was less than 10%. In addition, the CC50 at 48 h in data set [2] came to 10.8 µM. The IC50 in the data set with Plasmodium falciparum stood at 0.235 µM. Moreover, in data set [3], the selectivity ratio is 45.8.
With `Oc1ccc(/C=N/CCNc2ccnc3cc(Cl)ccc23)cc1`, in data set [1], the hemolysis at 16 h, 150 µM was less than 10%. In addition, in data set [2], the cytotoxic concentration (CC50) at 48 h worked out at 130 µM. The concentration for half-maximal inhibition (IC50) in the data set with Plasmodium falciparum turned out to be 0.162 µM. For the same compound, in [3], the selectivity ratio stood at 802.
In the case of `O=Cc1ccc(/C=N/CCNc2ccnc3cc(Cl)ccc23)cc1`, the cytotoxic concentration (CC50) at 48 h in [2] stood at 138 µM. Further, the half-inhibitory concentration (IC50) with Plasmodium falciparum amounted to 0.16 µM. In addition, in data set [3], the selectivity ratio came out at 861.
In the case of `Oc1ccccc1/C=N/CCNc1ccnc2cc(Cl)ccc12`, the hemolysis at 16 h, 150 µM in [1] is less than 10%. Besides, the CC50 at 48 h in [2] worked out at 25.3 µM. The IC50 in the data set with Plasmodium falciparum was 0.26 µM. In addition, the selectivity ratio in data set [3] is 97.4.
Regarding `Oc1cc(O)cc(/C=N/Nc2ccnc3cc(Cl)ccc23)c1`, in data set [1], the hemolysis at 16 h, 150 µM was less than 10%. Besides, in data set [2], the CC50 at 48 h amounted to 12.9 µM. Also, the concentration for half-maximal inhibition (IC50) with Plasmodium falciparum turned out to be 0.625 µM. Besides, in [3], the selectivity ratio was found to be 20.6.
Consider `O=C(O)c1ccc(/C=N/Nc2ccnc3cc(Cl)ccc23)cc1`, for which the hemolysis at 16 h, 150 µM in data set [1] is less than 10%. Also, the CC50 at 48 h in [2] amounted to 82 µM. Further, the IC50 in the data set with Plasmodium falciparum was determined as 0.335 µM. For the same compound, the selectivity ratio in data set [3] was determined as 245.
Take `Oc1ccc(/C=N/Nc2ccnc3cc(Cl)ccc23)c(O)c1`: the hemolysis at 16 h, 150 µM in data set [1] is less than 10%. The CC50 at 48 h in data set [2] amounted to 7.27 µM. The concentration for half-maximal inhibition (IC50) in the data set with Plasmodium falciparum was found to be 0.235 µM. For the same compound, the selectivity ratio in data set [3] stood at 30.9.
Consider `CCN(CC)CCCC(C)Nc1ccnc2cc(Cl)ccc12` (centres undefined) [CHLOROQUINE], for which the Activity result in the data set on Erythrocyte is on record as “Non-Toxic”; in the data set with Plasmodium berghei [4], 94.04%; with Plasmodium berghei [5], 41.27%. The CC50 at 48 h in [2] is greater than 19.4 µM.
The inhibition is the share of the control response that was lost under treatment. For `Oc1ccc(/C=N/CCNc2ccnc3cc(Cl)ccc23)c(O)c1`, the hemolysis at 16 h, 150 µM in [1] was less than 10%. For the same compound, the CC50 at 48 h in [2] was 171 µM. Besides, in the data set with Plasmodium falciparum, the IC50 was 0.172 µM. Moreover, the selectivity ratio in [3] came to 990. Also, the Activity is 71.15% with Plasmodium berghei [6], 40.13% in the data set with Plasmodium berghei [7], 93.7% with Plasmodium berghei [8] and 41.01% with Plasmodium berghei [9]. Moreover, in the data set on Ferriprotoporphyrin IX [10], the inhibition is 50.4%. The log K with Ferriprotoporphyrin IX [11] came out at 4.77.
For the compound `C[C@@H]1CC[C@H]2[C@@H](C)C(=O)O[C@@H]3O[C@@]4(C)CC[C@@H]1[C@]32OO4` [ARTEMISININ], the Activity is reported as 94.9% in the data set with Plasmodium berghei [12] and 96.64% in the data set with Plasmodium berghei [13].
`Oc1cc(O)cc(/C=N/CCNc2ccnc3cc(Cl)ccc23)c1`: the hemolysis at 16 h, 150 µM in data set [1] is less than 10%. Further, in [2], the CC50 at 48 h stood at 79.3 µM. Also, the IC50 with Plasmodium falciparum stood at 0.205 µM. For the same compound, the selectivity ratio in [3] was 387.
Regarding `CC1(C)[C@@H](O[C@@H]2OC[C@H](O[C@@H]3OC[C@@H](O)[C@H](O)[C@H]3O)[C@H](O[C@H]3O[C@H](CO)[C@@H](O)[C@H](O)[C@H]3O)[C@H]2O[C@@H]2O[C@H](CO)[C@@H](O)[C@H](O)[C@H]2O[C@H]2O[C@H](CO)[C@@H](O)[C@H](O)[C@H]2O)CC[C@]2(C)[C@H]3CCC45OCC6(CC[C@@](C)(C=O)C[C@@H]64)[C@H](O)C[C@@]5(C)[C@]3(C)CC[C@@H]12` (some centres undefined) [SAPONIN], in the data set on Erythrocyte, the Activity result is given as “Toxic”.
For `O=C(O)c1ccc(/C=N/CCNc2ccnc3cc(Cl)ccc23)cc1`, the hemolysis at 16 h, 150 µM in data set [1] was less than 10%. Besides, the cytotoxic concentration (CC50) at 48 h in [2] was greater than 28.3 µM. Also, the concentration for half-maximal inhibition (IC50) in the data set on Plasmodium falciparum came to 0.145 µM. Besides, the selectivity ratio in data set [3] is greater than 195. The Activity is on record as 72.64% in the data set on Plasmodium berghei [6] and 21.67% in the data set with Plasmodium berghei [7].
